# Only some compounds are listed: those with a hit (about 29% of all), similar ones and a draw of the others.
# CYP2C19 inhib: blockers of cytochrome P450 2C19 activity – biochemical, luminescence, ADME assay, primary screen; P33261; CYP2C19 Supersomes, luciferin-H EGE luminescence, 30 min; inhibition, % at 5 µM; actives 21% (n = 96,000);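 active = CYP2C19 inhibition above a set limit at 5 µM in the primary screen, cut at about 50% in these data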
# CYP2C9 inhib: blockers of cytochrome P450 2C9 activity – biochemical, luminescence, ADME assay, primary screen. P11712. inhibition, % at 5 µM. CYP2C9 Supersomes, luciferin-H conversion. actives 20% (n = 96,000);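 active = blocking of liver enzyme CYP2C9 beyond about 50% at 5 µM, limit read from the data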
# Target sequence (P11712 whole entry, looked up): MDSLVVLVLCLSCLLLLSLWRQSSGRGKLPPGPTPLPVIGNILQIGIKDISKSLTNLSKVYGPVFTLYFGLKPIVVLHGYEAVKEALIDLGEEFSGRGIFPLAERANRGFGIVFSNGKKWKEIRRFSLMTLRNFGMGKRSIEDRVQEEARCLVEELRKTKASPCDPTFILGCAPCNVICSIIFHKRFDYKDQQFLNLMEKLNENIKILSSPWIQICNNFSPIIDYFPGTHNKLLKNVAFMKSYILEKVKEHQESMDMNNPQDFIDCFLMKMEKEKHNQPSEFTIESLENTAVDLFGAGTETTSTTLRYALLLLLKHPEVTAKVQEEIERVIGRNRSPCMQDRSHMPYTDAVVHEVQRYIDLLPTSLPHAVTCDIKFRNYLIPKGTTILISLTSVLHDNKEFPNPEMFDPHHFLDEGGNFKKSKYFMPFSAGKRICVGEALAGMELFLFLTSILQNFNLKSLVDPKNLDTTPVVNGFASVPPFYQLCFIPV
# CYP2C9 activ: human CYP2C9 activators, primary screen, biochemical, luminescence; actives 1.4% (n = 96,000); activation factor at 5 µM; AID 1024, 2008; Cytochrome P450 2C9 (Homo sapiens), P11712; recombinant CYP2C9, luciferin-H conversion; hits give high values; factor 1 = untreated enzyme, 0 = blocked;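 active = activation factor of 2 or more for CYP2C9 at a 5 µM dose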
# Ecoli tolC: growth inhibitors of E. coli tolC mutant, primary screen, strain BW25113 ΔtolC::kan, 384-well; OD615; growth inhibition, % at 10 µM (by protocol); actives 2.2% (n = 65,000); AID 573, 2007;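 active = growth inhibition at or above a cutoff equal to the mean over every tested compound plus 3 SD, cut at about 60% in these data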;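 also: growth measured after 20 h incubation at 37 °C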
#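 System: E. coli ΔtolC::kan strain BW25113; Buffer or medium: LB broth supplemented with 50 µg/mL kanamycin; Compound: 10 µM final, single dose; Incubation: bacterial growth with compound for 20 h at 37 °C; Signal: A615 absorbance measurement; Evaluation: growth inhibition in percent.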
# Ecoli WT expand: growth inhibitors of wild-type E. coli, primary screen, strain BW25113, expanded library, OD600; growth inhibition, % at 100 µM; OD600 absorbance; actives 0.15% (n = 98,000); AID 710, 2007;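 active = growth inhibition above about 50% at one test dose, limit read from the data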;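 also: growth measured after 20 h incubation at 37 °C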
# CYP2C19 act: human CYP2C19 activators, primary screen, biochemical, luminescence; Cytochrome P450 2C19 (Homo sapiens), P33261; recombinant CYP2C19, luciferin-H EGE luminescence; hits give high values; 0 = fully inhibited enzyme, 1 = untreated enzyme; activation factor at 5 µM; 96,000 tested, under 10 active; AID 1025, 2008;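 active = activation factor of at least 2 at 5 µM in the primary screen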
# A number is an active result; . = inactive; / = not tested or not shown.
SMILES,CYP2C19 inhib,CYP2C9 inhib,CYP2C9 activ,Ecoli tolC,Ecoli WT expand,CYP2C19 act
Cc1ccc(C(=O)CSC2=C(C#N)C(c3ccco3)CC(=O)N2)c(C)c1 (stereo not drawn),.,98,.,.,.,.
Cc1cccc(NS(=O)(=O)c2cccs2)n1,.,.,.,.,.,.
CC(C)NC(=O)c1cnc(Sc2ncc(C(F)(F)F)cc2Cl)n1C,.,.,2.1,/,.,.
COc1ccc2nc(NS(=O)(=O)c3ccc(NC(C)=O)cc3)sc2c1,.,.,.,.,.,.
O=C(OCN1C(=O)c2ccccc2C1=O)c1cccs1,.,.,.,.,.,.
CC(C)Cn1c(SCC(=O)N2CCN(S(=O)(=O)c3ccccc3)CC2)nc2ccccc21,80,78,.,.,.,.
CSc1ccc(S(=O)(=O)NCc2ccc(Cl)cc2Cl)cc1,86,.,2.4,/,.,.
CCOCCCNC(=O)CN1C(=O)CSc2cc(S(=O)(=O)N3CCCCCC3)ccc21,.,.,.,.,.,.
Cc1cc(F)ccc1S(=O)(=O)Nc1ccccc1C(=O)Nc1ccc2[nH]c(=O)[nH]c2c1,.,81,.,.,.,.
COc1ccc(NC(=O)c2sccc2SCc2cccc(C(F)(F)F)c2)cc1,50,69,.,/,.,.
O=C(NC1CCCCC1)C(c1ccncc1)N(CC1CCCO1)C(=O)C(F)(F)F (stereo not drawn),58,.,.,.,.,.
Fc1ccc(C(c2nnnn2C2CCCC2)N2CCN(Cc3ccncc3)CC2)cc1 (stereo not drawn),91,81,.,.,.,.
COc1ccc(O)c(-c2cn[nH]c2-c2cccs2)c1,99.2,88.3,.,.,.,.
C=CC(=O)Nc1ccc(Br)cc1,.,.,.,/,.,.
CC(C)N(C)C1CCN(C(=O)Nc2ccc(Cl)c(Cl)c2)CC1,.,.,.,.,.,.
CN(c1ccccc1)C(c1ccc(F)cc1)c1nnnn1CC1CCCO1 (stereo not drawn),.,.,.,.,.,.
CCOc1ccc(C(=O)CN2CCN(S(=O)(=O)c3ccc(Br)cc3)CC2)cc1,.,.,.,.,.,.
COC(=O)CCCC(=O)N1CCOCCN(C(=O)CCCC(=O)OC)CCOCC1,.,.,.,.,.,.
CCc1nccn1S(=O)(=O)c1ccc2ccccc2c1,.,.,.,.,.,.
CCC(=O)Oc1c(S(=O)(=O)c2ccc(C)cc2)c(C)nn1C(C)(C)C,69,52,.,.,.,.
CCOC(=O)N1CCC(N2C(=O)c3ccccc3C2Nc2cc(C(=O)OC)cc(C(=O)OC)c2)CC1 (stereo not drawn),73,66,.,.,.,.
COc1cccc(C(=O)Nc2cc(C(F)(F)F)ccc2Cl)c1,.,.,2.7,/,.,.
O=C(Nc1ccc(N2CCN(C(=O)c3ccc(Cl)cc3)CC2)cc1)c1ccc2c(c1)OCCO2,.,.,.,/,.,.
O=C(OCc1c(Cl)cccc1Cl)c1cccnc1,86,.,.,.,.,.
Cc1cc(/N=C/C=C2\N(C)c3ccccc3C2(C)C)n(CCC#N)n1,55,.,.,.,.,.
SMILES,CYP2C19 inhib,CYP2C9 inhib,CYP2C9 activ,Ecoli tolC,Ecoli WT expand,CYP2C19 act
NC1=NC(c2ccc(Br)cc2)n2c(nc3ccccc32)N1 (stereo not drawn),94,.,.,.,.,.
C=CCOC(=O)C1=C(C)N=C2SCCC(=O)N2C1c1cccs1 (stereo not drawn),.,.,.,.,.,.
Cc1cccc(C2CC(c3ccccc3)Nc3nc(N)nn32)c1 (stereo not drawn),.,.,.,.,.,.
O=C1c2ccccc2NC(c2ccc3c(c2)OCO3)N1O (stereo not drawn),.,.,.,.,.,.
CCN(CC)S(=O)(=O)c1ccc2c(c1)c(=O)c(C(=O)NCCOC)cn2C,.,.,.,.,.,.
CCOC(=O)N1CCN(C/C(C)=C/c2ccccc2)CC1,61.3,64.9,.,.,.,.
Cc1ccc(CN2C(=O)CCC2C(=O)NC2CCCC2)cc1 (stereo not drawn),.,.,.,.,.,.
CCOC(=O)C1=C(C)NC2=C(C(=O)CCC2)C1c1coc2ccccc2c1=O (stereo not drawn),65,68,.,/,.,.
CCOC(=O)C1=C(C)N=C2SCCC(=O)N2C1c1ccc(C(=O)OC)cc1 (stereo not drawn),68,.,.,.,.,.
CN1/C(=C\C(=O)c2ccco2)c2ccccc2CC1(C)C,.,.,.,.,.,.
O=C(O)/C=C\C(=O)Nc1ccccc1C(=O)N1CCN(c2ccc(Cl)cc2)CC1,.,58.0,.,/,.,.
C=CCONC(=O)c1cc(OCC(F)(F)F)ccc1OCC(F)(F)F,.,87,.,/,.,.
O=C(CSc1nnc(CNC(=O)c2cccs2)o1)Nc1cccc(C(F)(F)F)c1,.,.,.,.,.,.
CN1C(=O)c2ccccc2N(C)C1c1cccs1 (stereo not drawn),.,.,.,.,.,.
Cc1ccc(Oc2nc(-c3ccccc3)ncc2S(=O)(=O)c2ccc(C)cc2)cc1,.,.,.,/,.,.
CCCn1cc(NC(=O)c2cc3n(n2)C(C(F)(F)F)CC(c2ccccc2)N3)cn1 (stereo not drawn),.,.,.,.,.,.
Cc1ccc(C)c(NS(=O)(=O)c2cc(C(N)=O)ccc2C)c1,76,.,.,.,.,.
Cc1nc2nc(COc3ccccc3)[nH]n2c(=O)c1Cl,.,74.6,.,.,.,.
COc1ccccc1C(=O)Nc1ccc(S(=O)(=O)N2CCOCC2)cc1,.,.,5.2,.,.,.
COC(=O)c1ccc2c(=O)n(CCCCCC(=O)NCc3ccccn3)c(=O)[nH]c2c1,.,.,.,.,.,.
CC1(C)Cc2noc(N)c2C(C)(C)N1OC(=O)c1ccccc1,100,57,.,.,.,.
CCOc1ccccc1NC(=O)CN(Cc1ccccc1)S(C)(=O)=O,93.6,.,.,.,.,.
Cc1noc(C)c1COc1cccc(C(=O)OC(C)C(=O)Nc2ccc3c(c2)OCO3)c1 (stereo not drawn),.,81,.,/,.,.
COc1ccc(S(=O)(=O)CC(O)CN2CCCC2=O)cc1 (stereo not drawn),.,.,.,/,.,.
COCc1nc2ccccc2n1CCCOc1ccccc1,97,78,.,.,.,.
COc1ccc(-c2nnc(NC(=O)c3ccc(S(=O)(=O)N4CCCc5ccccc54)cc3)o2)cc1,.,54,.,.,.,.
C=C(C)CN(CC)C(=O)CSc1nc2ncc(Cl)cc2[nH]1,91.6,.,.,.,.,.
CCOC(=O)CN(C(=O)CSc1nnc(-c2cccc(OC)c2)o1)c1ccc(F)cc1,85.2,91.9,.,.,.,.
O=C(C1CCC(C(=O)N2CCc3ccccc32)CC1)N1CCc2ccccc21 (stereo not drawn),.,.,.,.,.,.

# Bioassay records: PubChem BioAssay, several laboratories
